Measurements reported in ChEMBL document CHEMBL1123915, “Macrolides with gastrointestinal motor stimulating activity” (1987).
Converted amounts (≈) assume the structure as drawn.

What was measured:
Bacillus subtilis = test: Antibacterial activity against Bacillus subtilis ATCC 6633; assay type: functional
Outline: (§1)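 MIC determined by agar dilution. Strains as listed on each line.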

Bacillus cereus = test: Antibacterial activity against Bacillus cereus IFO 3001; assay type: functional; outline: as §1
Canis familiaris = test: Evaluated for gastrointestinal motor stimulating (GMS) activity in dog estimated in vivo by 2 x 2 points parallel line assay. Activity of EM-A was assumed to be 1; assay type: functional, Canis lupus familiaris
Outline: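 Fasted conscious dogs carried chronically implanted serosal force transducers recording circular muscle contraction in the gastric body, antrum and small intestine. Dosing was an intravenous bolus 10–15 min after interdigestive gastric contractions ended. Antral contractile waves were integrated for 10 min from injection. Relative potency came from a 2 × 2 parallel line assay with five animals per dose, using EM as the reference in each assay.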

Escherichia coli = test: Antibacterial activity against Escherichia coli NIHJ; assay type: functional; outline: as §1
Klebsiella pneumoniae = test: Antibacterial activity against Klebsiella pneumoniae ATCC 10031; assay type: functional; outline: as §1
Staphylococcus aureus = test: Antibacterial activity against Staphylococcus aureus ATCC 6538P; assay type: functional; outline: as §1

Row | SMILES | MIC (Bacillus subtilis) [µg/mL] | MIC (Bacillus cereus) [µg/mL] | GMS activity (Canis familiaris) | MIC (Escherichia coli) [µg/mL] | MIC (Klebsiella pneumoniae) [µg/mL] | MIC (Staphylococcus aureus) [µg/mL]
1 | CCC1OC(=O)C(C)C(OC2CC(C)(OC)C(O)C(C)O2)C(C)[C@@H](OC2OC(C)CC([N+](C)(C)C)C2O)[C@]2(C)C[C@@H](C)C(O2)[C@H](C)[C@@H](O)[C@]1(C)O.[I-] (stereo not given in full) | > 100 | > 100 | 65 | > 100 | > 100 | > 100
2 | CC[C@H]1OC(=O)[C@H](C)[C@@H](O[C@H]2C[C@@](C)(OC)[C@@H](O)[C@H](C)O2)[C@H](C)[C@@H](O[C@@H]2O[C@H](C)C[C@H](N(C)C)[C@H]2O)[C@@]2(C)CC(C)=C(O2)[C@H](C)[C@@H](O)[C@]1(C)O | 25 (≈ 34.9 µM) | 25 (≈ 34.9 µM) | 10 | > 100 | > 100 | 50 (≈ 69.8 µM)
3 | C#CC[N+](C)(C)C1CC(C)OC(O[C@@H]2C(C)C(OC3CC(C)(OC)C(O)C(C)O3)C(C)C(=O)OC(CC)[C@@](C)(O)[C@H](O)[C@@H](C)C3O[C@@]2(C)C[C@H]3C)C1O.[Br-] (stereo not given in full) | > 100 | > 100 | 202 | > 100 | > 100 | > 100
4 | C=CC[N+](C)(C)C1CC(C)OC(O[C@@H]2C(C)C(OC3CC(C)(OC)C(O)C(C)O3)C(C)C(=O)OC(CC)[C@@](C)(O)[C@H](O)[C@@H](C)C3O[C@@]2(C)C[C@H]3C)C1O.[Br-] (stereo not given in full) | 100 | 100 | 115 | > 100 | > 100 | 100
5 | C=CC[N+](C)(C)[C@@H]1C[C@@H](C)O[C@@H](O[C@@H]2C(C)C(O[C@H]3C[C@@](C)(OC)[C@@H](O)[C@@H](C)O3)C(C)C(=O)OC(CC)[C@@](C)(O)[C@H](O)[C@@H](C)C3=C(C)C[C@]2(C)O3)[C@@H]1O.[Br-] (stereo not given in full) | > 100 | > 100 | 256 | > 100 | > 100 | 100
6 | C#CC[N+](C)(C)[C@@H]1C[C@@H](C)O[C@@H](O[C@@H]2C(C)C(O[C@H]3C[C@@](C)(OC)[C@@H](O)[C@@H](C)O3)C(C)C(=O)OC(CC)[C@@](C)(O)[C@H](O)[C@@H](C)C3=C(C)C[C@]2(C)O3)[C@@H]1O.[Br-] (stereo not given in full) | 100 | 100 | 2890 | > 100 | > 100 | 100
7 | CCC1OC(=O)C(C)C(O[C@H]2C[C@@](C)(OC)[C@@H](O)[C@@H](C)O2)C(C)[C@@H](O[C@@H]2O[C@H](C)C[C@@H]([N+](C)(C)C)[C@H]2O)[C@]2(C)CC(C)=C(O2)[C@H](C)[C@@H](O)[C@]1(C)O.[I-] (stereo not given in full) | > 100 | > 100 | 21 | > 100 | > 100 | > 100
8 | CCC1OC(=O)C(C)C(O[C@H]2C[C@@](C)(OC)[C@@H](O)[C@@H](C)O2)C(C)[C@@H](O[C@@H]2O[C@H](C)C[C@@H]([N+](C)(C)CC)[C@H]2O)[C@]2(C)CC(C)=C(O2)[C@H](C)[C@@H](O)[C@]1(C)O.[I-] (stereo not given in full) | > 100 | > 100 | 111 | > 100 | > 100 | > 100
9 | CCC1OC(=O)C(C)C(O[C@H]2C[C@@](C)(OC)[C@@H](O)[C@@H](C)O2)C(C)[C@@H](O[C@@H]2O[C@H](C)C[C@@H](N(C)CC)[C@H]2O)[C@]2(C)CC(C)=C(O2)[C@H](C)[C@@H](O)[C@]1(C)O (stereo not given in full) | > 100 | > 100 | 18 | > 100 | > 100 | > 100
10 | CC[C@H]1OC(=O)[C@H](C)[C@@H](O[C@H]2C[C@@](C)(OC)[C@@H](O)[C@H](C)O2)[C@H](C)[C@@H](O[C@@H]2O[C@H](C)C[C@H](N(C)C)[C@H]2O)[C@](C)(O)C[C@@H](C)C(=O)[C@H](C)[C@@H](O)[C@]1(C)O [ERYTHROMYCIN] | 0.1 (≈ 0.136 µM) | 0.1 (≈ 0.136 µM) | 1 | 12.5 (≈ 17 µM) | 6.25 (≈ 8.52 µM) | 0.2 (≈ 0.273 µM)
